Screening data: PubChem BioAssay, Johns Hopkins Ion Channel Center
Rows were chosen to be rich in hits. Some 3.5% of all compounds tested hit in one or more screens of this group.
MrgX1 antagonist: antagonists of human MrgX1 receptor, primary screen, HEK293 cells, Fluo-4 calcium flux. AID 588676, 2011. Mas-related G-protein coupled receptor member X1 (Homo sapiens), Q96LB2. BAM8-22 antagonism; hits give low values. B-score at 10 µM. actives 1.3% (n = 310,000);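 active = calcium-response B-score plate-corrected more than 3 library SD below zero, starting fluorescence within 5 deviations, no agonist response on first addition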;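 also: peak minus trough fluorescence over baseline after final BAM8-22 challenge near maximal dose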
Target sequence (Q96LB2 whole entry, looked up): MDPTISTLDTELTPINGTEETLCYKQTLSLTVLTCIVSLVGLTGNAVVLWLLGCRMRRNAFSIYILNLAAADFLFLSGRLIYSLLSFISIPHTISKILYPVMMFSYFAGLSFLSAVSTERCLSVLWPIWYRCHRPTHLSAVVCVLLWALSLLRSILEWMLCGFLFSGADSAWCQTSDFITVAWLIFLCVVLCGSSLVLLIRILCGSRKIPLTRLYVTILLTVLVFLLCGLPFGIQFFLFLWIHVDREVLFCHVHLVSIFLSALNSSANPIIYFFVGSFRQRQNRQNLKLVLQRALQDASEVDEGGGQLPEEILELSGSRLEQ
MrgX1 PAM: positive allosteric modulators of MrgX1, primary screen, HEK293 cells, Fluo-4 calcium flux; Mas-related G-protein coupled receptor member X1 (Homo sapiens), Q96LB2; FDSS; hits give high values; B-score at 10 µM; actives 0.63% (n = 310,000); AID 588675, 2011;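 active = plate-corrected calcium response at least 3 library SD above typical, normal starting fluorescence, not activating the receptor alone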;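 also: compound read alongside a low EC10 to EC30 dose of BAM8-22 agonist; peak minus trough fluorescence over baseline measured at the second addition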
MrgX1 ag: agonists of human MrgX1 receptor, primary screen, HEK293 cells, Fluo-4 calcium flux; B-score at 10 µM; Fluo-4 calcium fluorescence, agonist mode; hits give high values; actives 0.44% (n = 310,000); Mas-related G-protein coupled receptor member X1 (Homo sapiens), Q96LB2;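 active = calcium response B-score plate-corrected fluorescence ratio at least 3 library SD, with starting fluorescence B-score inside 5 SD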
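Material: HEK293 cells stably expressing human MrgX1 receptor | Quantity: 15,000 cells per well | Times: Cells plated overnight, dye loaded 0.5 h 37 °C, 0.5 h room temperature | Measured by: Kinetic Fluo-4 NW fluorescence of intracellular calcium | Control set: Positive and negative controls per plate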
RGS4 inh: RGS4 inhibitors, primary screen, cell-based, HEK293 M3R inducible RGS4, calcium flux; Regulator of G-protein signaling 4 (Homo sapiens), P49798; Fluo-4 calcium flux; hits give high values; triggered by carbachol at its EC20; B-score at 10 µM; actives 0.45% (n = 310,000); AID 463165, 2010;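 active = B-score, a plate-corrected calcium signal, over three deviations above library mean, with baseline fluorescence within five deviations of library mean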;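 also: RGS4 expression induced by doxycycline in cells with stable M3 receptor; B-score is computed from the integrated fluorescence ratio over baseline after carbachol; higher B-score means a larger calcium signal and so more RGS4 inhibition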
Target sequence (P49798 whole entry, looked up): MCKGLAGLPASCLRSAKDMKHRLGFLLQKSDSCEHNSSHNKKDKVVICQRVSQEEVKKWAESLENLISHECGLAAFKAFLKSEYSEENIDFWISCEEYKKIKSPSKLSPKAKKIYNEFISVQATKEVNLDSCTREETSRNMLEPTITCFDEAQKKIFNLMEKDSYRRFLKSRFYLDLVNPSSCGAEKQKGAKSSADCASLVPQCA
RGS4 pot: RGS4 potentiators or activators, primary screen, cell-based, HEK293 M3R inducible RGS4, calcium flux | B-score at 10 µM | actives 0.92% (n = 310,000) | AID 463111, 2010 | carbachol calcium flux Fluo4; hits give low values;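 active = B-score of the integrated calcium signal more than 4 SD below the library mean, with starting fluorescence not abnormally high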;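 also: negative B-score means reduced calcium response which marks RGS4 activation or potentiation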
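Material: Inducible-RGS4 HEK293 cells carrying M3 receptor; also added: carbachol at ECmax as muscarinic agonist stimulus; incubation: compound preincubation 20 min at room temperature before agonist; signal: Fluo4-AM (2 µM) calcium-flux fluorescence, kinetic read; measure: integrated calcium ratio converted to B score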
Hits are given with their value; - = inactive; . = no result shown.

SMILES	MrgX1 antagonist	MrgX1 PAM	MrgX1 ag	RGS4 inh	RGS4 pot
CCn1c(=O)c2cc(C(=O)N(C)c3ccc(OC)cc3OC)sc2c2ccccc21	-	-	-	-	-
CN1CCCC(CN2c3ccccc3Sc3ccccc32)C1 (configuration not stated)	-	-	-	-	-
COC(CNC(=O)C(=O)NCC1OCCN1C(=O)c1ccc(Cl)cc1)OC (configuration not stated)	-	-	-	-	-
Cc1nn(-c2ccccn2)c2c1C(c1c(F)cccc1Cl)C1=C(N2)c2ccccc2C1=O (configuration not stated)	-	-	-	-	-
CCOC(=O)CN1C(=O)NC(C)(c2ccc(OC(F)F)cc2)C1=O (configuration not stated)	-	-	-	-	-
O=C(CSc1nnnn1-c1ccc(F)cc1F)Nc1ccccc1F	-	-	-	-	-
COc1ccc(C(CC(=O)c2ccccc2)CC(=O)c2ccccc2)cc1OC	-6.7	-	-	-	-
COc1ccc(C2NC(=S)NC(C)=C2C(=O)c2ccccc2)cc1OC (configuration not stated)	-	-	-	-	-
COc1cc(C2C3=C(CCCC3=O)Nc3ccc4ncccc4c32)ccc1O (configuration not stated)	-	-	-	-	-
OC1(c2cccs2)CN(c2ccc(Cl)cc2)C2=[N+]1CCCS2 (configuration not stated)	-	-	28	-	-
CCn1c2ccccc2c2cc(NC(=O)c3coc(=O)c(Br)c3)ccc21	-	-	-	-	-
COc1ccccc1CNC(=O)c1nn(-c2ccc(C)cc2)c(=O)c2c1c1ccccc1n2C	-8	-	-	-	-
Cn1c(O)c(/C=N/NC(=O)c2cc3ccccc3cc2O)c2ccccc21	-	-	50	-	-7.6
O=C(c1ccc(Cn2cc(Br)cn2)cc1)N1N=C(C(F)F)CC1(O)C(F)F (configuration not stated)	-	-	-	-	-7.9
CN1C(C(=O)NCc2ccco2)=CC(c2ccc(F)cc2)=NS1(=O)=O	-	-	-	-	-
Cc1cc(C)n(CC(=O)N/N=C/c2cccs2)n1	-4.6	-	-	-	-
CCCCNc1c(-c2cccc(-c3ccc(OC)cc3)c2)nc2ccc(C)cn12	-	-	-	-	-7.8
Cc1ccc2nc(/C(C#N)=C/c3ccc(-c4ccccc4C(=O)O)o3)[nH]c2c1	-	-	33	-	-
N#C/C(=C\N1CCCCC1)S(=O)(=O)c1ccc(Cl)cc1	-	-	-	-	-
COc1ccc(NC(=O)CSc2nnc(Cc3cccs3)n2C)cc1	-	-	-	-	-
COc1cc(C#N)ccc1OC(=O)c1cccc(S(=O)(=O)N2CCN(C)CC2)c1	-	-	-	-	-
COc1ccc(CCNC(=O)COC(=O)/C=C/c2ccc(OC)c(OC)c2)cc1	-4.5	-	-	-	-
COc1ccccc1NS(=O)(=O)c1cc([N+](=O)[O-])ccc1N/N=C/c1sc(N2CCOCC2)nc1-c1ccccc1	-8	-	-	-	-
O=S(=O)(Nc1ccncc1)c1cc(Cl)c(Cl)cc1Cl	-	-	-	-	-
CCOc1ccccc1Nc1nnc(SCc2nnc(-c3cc(OC)c(OC)c(OC)c3)o2)s1	-6.2	-	-	-	-
SMILES	MrgX1 antagonist	MrgX1 PAM	MrgX1 ag	RGS4 inh	RGS4 pot
O=C(CN1Cc2ccccc2C1=O)Nc1ccc2c(c1)OCCO2	-	-	-	-	-
O=C(N/N=C/c1cn(-c2ccccc2)nc1-c1cccs1)c1ccccc1F	-	-	-	-	-7.36
CC(C)c1ccc(S(=O)(=O)/N=C2/C=C(Sc3ncn[nH]3)C(=O)c3ccccc32)cc1	-	8.6	-	.	.
CCC(NC(=S)NCc1ccc(F)cc1)c1ccccc1 (configuration not stated)	-5.72	-	-	-	-
CCN(CC)CCOC(=O)c1ccc(NC(=O)CCCN2C(=O)/C(=C\c3cccs3)SC2=S)cc1	-	-	-	-	-7.6
CC1(C)CCc2c([nH]c3ccccc3c2=O)O1	-	-	-	-	-7
CCOC(=O)c1c(NC(C)=O)sc2c(OCC(O)CN(CC)CC)c(Br)ccc12 (configuration not stated)	-	-	-	-	-7.6
CC1CC(C)CN(CCCNC(=O)c2ccc3c(c2)N(Cc2ccccc2)C(=O)c2ccccc2S3=O)C1 (configuration not stated)	-	-	-	-	-7.2
CCN(CC#CCC1(O)c2ccccc2-c2ccccc21)CCO	-	-	-	-	-
O=C1C(=C2CCCCC2)SC(=S)N1Cc1ccco1	-	-	-	-	-7.9
O=S(=O)(c1cccc(-c2csc(N/N=C/c3ccco3)n2)c1)N1CCOCC1	-	-	-	-	-8.6
CC1CCCC(CC(=O)O)(CC(=O)O)C1 (configuration not stated)	-	-	-	-	-
CC(SC#N)C(=O)C12CC3CC(CC(C3)C1)C2 (configuration not stated)	-5.1	-	-	-	-
CC(OC(=O)C1CC1)C(=O)Nc1ccc([N+](=O)[O-])cc1Cl (configuration not stated)	-	-	-	-	-
COc1ccccc1/C=C(/C(=O)OCC(=O)NCc1ccccc1)c1ccccc1	-5.5	-	-	-	-
O=[N+]([O-])c1c(NCCCO)cc(Sc2ccc(Cl)cc2)c2nonc12	-	-	-	-	-
N=C(N)SCc1cn(-c2ccccc2)nc1-c1ccc(Br)cc1	.	.	.	-	-7.5
CC1CN(C(=S)Nc2ccc(SC(F)F)cc2)CC(C)O1 (configuration not stated)	-	-	-	-	-
O=C(CCCN1C(=O)/C(=C\c2cccs2)SC1=S)Nc1cccnc1	-	-	-	-	-
CC(=O)N1c2ccc(S(=O)(=O)NCCC(=O)Nc3ncccc3C)cc2CC1C (configuration not stated)	-	-	-	-	-
COc1cc(OC)cc(C(=O)N[C@H](C(=O)Nc2ccc(S(=O)(=O)N(C)C)cc2)C(C)C)c1	-	-	-	-	-
O=C(COC(=O)CCNS(=O)(=O)c1ccccc1F)Nc1nnc(-c2ccccc2)o1	-	-	-	-	-
O=C(COC(=O)/C=C/c1ccc(C(F)(F)F)cc1)NCC1CCCCC1	-	-	-	-	-
NC[C@H](O)c1ccc(O)c(O)c1	-	-	39	.	.
CCOc1ccc(C2C=C(c3ccccc3)Nc3ncnn32)cc1 (configuration not stated)	-	11	-	-	-
SMILES	MrgX1 antagonist	MrgX1 PAM	MrgX1 ag	RGS4 inh	RGS4 pot
CC1(C)N=C(N)N=C(N)N1c1ccc(Oc2ccc(Cl)cc2)c(Cl)c1	-	-	-	-	-7.5
COCCOC1CCN(C(=O)C2CCC(=O)N(CCc3ccccc3)C2)CC1 (configuration not stated)	-	-	-	-	-
Clc1ccccc1C1Nc2cccc3cccc(c23)N1	-	-	-	-	-
O=C(C1=NN[C@@H]2C(=O)N(Cc3ccccc3)C(=O)[C@H]12)c1ccc([N+](=O)[O-])cc1	-	-	-	-	-
CCC1(CC)Cc2ccccc2C(=O)N1	-	-	-	-	-
O=C(Nc1cccc([N+](=O)[O-])c1)c1cc2ccccc2cc1O	-4.8	-	-	-	-
O=C(/C=C/Nc1ccc(Br)cc1F)c1ccccc1	-6	-	-	-	-
